Measured values collected from several papers.
Lines come from different studies, so protocols differ.
Target: Rhodopsin kinase GRK7 (GRK7, Homo sapiens, UniProt Q8WTQ7)
One construct used (Q8WTQ7 1-553): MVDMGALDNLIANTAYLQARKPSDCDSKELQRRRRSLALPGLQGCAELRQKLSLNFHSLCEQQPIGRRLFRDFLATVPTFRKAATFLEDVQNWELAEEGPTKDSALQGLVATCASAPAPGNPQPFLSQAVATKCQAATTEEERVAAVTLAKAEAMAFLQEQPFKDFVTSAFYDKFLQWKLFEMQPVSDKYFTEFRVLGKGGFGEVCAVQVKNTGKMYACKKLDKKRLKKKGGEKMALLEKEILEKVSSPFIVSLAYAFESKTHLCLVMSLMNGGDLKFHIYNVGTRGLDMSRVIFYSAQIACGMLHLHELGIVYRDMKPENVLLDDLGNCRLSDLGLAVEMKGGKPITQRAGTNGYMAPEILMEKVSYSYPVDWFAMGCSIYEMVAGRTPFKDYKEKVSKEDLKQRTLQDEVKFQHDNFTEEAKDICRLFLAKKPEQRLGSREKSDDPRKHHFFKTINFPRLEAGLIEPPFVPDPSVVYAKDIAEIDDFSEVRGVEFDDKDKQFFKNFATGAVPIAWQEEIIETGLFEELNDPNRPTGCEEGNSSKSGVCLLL

Compound | assay | setting | measurement | value
CN1CCN(c2cnc3c(C4CCN(C(=O)c5ccc(OC(F)(F)F)cc5N)CC4)ncnc3c2)CC1 | cell-free assay, competition with immobilised ligand | 1 µM | remaining binding | 87%
COc1cc(Cl)c(C(=O)N[C@@H](CN[C@H]2CC[C@@H](N)CC2)Cc2ccc(C#N)cc2)cc1-c1ccc(CN[C@H](C)c2ccc(C)cc2)o1 | enzyme activity, inhibitor | 1 µM | remaining activity | 102%
C#Cc1cccc(Nc2ncnc3cc(OCCOC)c(OCCOC)cc23)c1 | cell-free assay | 0.5 µM | remaining signal | 98.3%
CCC(=O)N[C@H]1CC[C@@H](C(=O)N(C)c2ccc(-c3nc4ccccc4o3)cc2)C1 | cell-free assay, competition with immobilised ligand | 1 µM | remaining binding | 82%
COc1cc2ncnc(Nc3ccc(Oc4ccccc4)c(C)c3C)c2cc1OC | enzyme activity, inhibitor | 1 µM | inhibition | 0%
CC1=C(C#N)C(c2ccc3c(c2)c(NC(=O)c2ccccc2C)nn3C)C(C#N)=C(C)N1 | cell-free assay, competition with immobilised ligand | 1 µM | remaining binding | 70%
CCCS(=O)(=O)Nc1ccc(F)c(C(=O)c2c[nH]c3ncc(-c4ccc(Cl)cc4)cc23)c1F | enzyme activity, inhibitor | 1 µM | inhibition | < 10%
CC(C)(C)c1nc(-c2cccc(NS(=O)(=O)c3c(F)cccc3F)c2F)c(-c2ccnc(N)n2)s1 | enzyme activity, inhibitor, radiometric | 1 µM | remaining activity | 76%
N#CCCc1ccc2c(c1)-c1[nH]c3ccc([N+](=O)[O-])cc3c1CC(=O)N2 | cell-free assay | 0.5 µM | remaining signal | 97.7%
CCCOc1ccc([C@H]2[C@H](C(=O)O)[C@@H](c3ccc4c(c3)OCO4)CN2CC(=O)Nc2c(CC)cccc2CC)cc1 | cell-free assay, competition with immobilised ligand | 1 µM | remaining binding | 100%
CC(C)(O)[C@H]1CC[C@H](Nc2ccc3ncc(-c4cccc(C(F)(F)F)c4)n3n2)CC1 | enzyme activity, inhibitor | 1 µM | remaining activity | 38%
CCCOc1ccc(OC)c(F)c1C(=O)c1ccc(C(=O)N[C@@H]2CNC[C@H]2NC(=O)c2ccc3[nH]ncc3c2)cc1 | enzyme activity, inhibitor | 10 µM | remaining activity | 107%
C[C@@H]1CCN(c2nccc(-c3cnn4ncccc34)n2)C1 | binding | 1 µM | remaining binding | 82%
O=C(Nc1cnn(-c2csc(C(=O)NC3COC3)c2)c1)Nc1c(F)cccc1Cl | enzyme activity, inhibitor | 5 µM | remaining activity | 94%
O=C1Nc2ccc(Cl)cc2C1=Cc1cc(Cl)c(O)c(Cl)c1 | cell-free assay | 0.5 µM | remaining signal | 97.3%
Cc1nc(Cc2cccc(C(F)(F)F)c2)sc1-c1ccc(C(N)=O)nc1 | cell-free assay, competition with immobilised ligand | 1 µM | remaining binding | 100%
Cc1ccc(C(=O)Nc2ccc(CN3CCN(C)CC3)c(C(F)(F)F)c2)cc1C#Cc1cnc2cccnn12 | enzyme activity, inhibitor | 23.5 nM | remaining activity | 94%
